In ChEMBL document CHEMBL2434904, “Novel N-methylsulfonamide and retro-N-methylsulfonamide derivatives as 17β-hydroxysteroid dehydrogenase type 2 (17β-HSD2) inhibitors with good ADME-related physicochemical parameters” (Eur J Med Chem, 2013):

Key:
[1] = biological target: T1, 17-beta-hydroxysteroid dehydrogenase type 1 (Homo sapiens, UniProt P14061); experiment: Inhibition of human placenta 17beta-HSD1 cytosolic fraction using unlabeled, [2,4,6,7-3H]-estrone as substrate after 10 mins by HPLC analysis in presence of NADH
T1 sequence (P14061 whole entry): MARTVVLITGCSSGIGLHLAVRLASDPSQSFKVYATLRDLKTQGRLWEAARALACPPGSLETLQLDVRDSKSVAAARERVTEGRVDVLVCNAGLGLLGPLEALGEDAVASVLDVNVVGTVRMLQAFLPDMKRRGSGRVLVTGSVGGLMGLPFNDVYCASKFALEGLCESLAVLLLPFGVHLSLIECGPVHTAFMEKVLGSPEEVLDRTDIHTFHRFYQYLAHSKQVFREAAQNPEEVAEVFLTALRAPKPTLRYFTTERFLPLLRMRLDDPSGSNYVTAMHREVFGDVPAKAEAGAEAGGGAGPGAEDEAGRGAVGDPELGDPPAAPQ

Homo sapiens = organism: Homo sapiens; experiment: Selectivity factor, ratio of IC50 for human placenta 17beta-HSD1 cytosolic fraction to IC50 for human placenta 17beta-HSD2 microsomal fraction
How it was run: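 Selectivity factor is IC50(17β-HSD1, placental cytosolic, E1/NADH assay) divided by IC50(17β-HSD2, placental microsomal, E2/NAD⁺ assay). Both come from radiolabeled-substrate conversion assays at 37 °C with 500 nM substrate.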

[2] = Partition coefficient, log P of the compound; type: physicochemical; details: octanol/water
How it was run: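 Experimental log P was measured on a SiriusT3 instrument. Calculated log P came from the GALAS method, which predicts from structurally similar molecules with known experimental data.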

[3] = biological target: T2, 17-beta-hydroxysteroid dehydrogenase type 2 (Homo sapiens, UniProt P37059); experiment: Inhibition of human placenta 17beta-HSD2 microsomal fraction using unlabeled, [2,4,6,7-3H]-estradiol as substrate after 20 mins by HPLC analysis in presence of NAD+
T2 sequence (P37059 whole entry): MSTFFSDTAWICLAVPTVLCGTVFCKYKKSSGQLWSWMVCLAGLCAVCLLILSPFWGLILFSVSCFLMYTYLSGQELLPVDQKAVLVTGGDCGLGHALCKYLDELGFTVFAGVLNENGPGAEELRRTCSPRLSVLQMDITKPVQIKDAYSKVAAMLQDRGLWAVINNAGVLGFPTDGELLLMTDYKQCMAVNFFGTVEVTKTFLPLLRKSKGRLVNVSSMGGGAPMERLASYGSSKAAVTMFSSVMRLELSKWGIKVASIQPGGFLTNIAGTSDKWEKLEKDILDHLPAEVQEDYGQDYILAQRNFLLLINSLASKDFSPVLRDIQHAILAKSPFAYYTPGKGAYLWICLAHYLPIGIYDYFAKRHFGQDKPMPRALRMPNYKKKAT
How it was run: (§1)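 17β-HSD2 came from the human placental microsomal pellet after fractional centrifugation at 1000, 10,000 and 150,000 g. It was incubated at 37 °C with NAD⁺ and inhibitor in 50 mM phosphate buffer with 20% glycerol, 1 mM EDTA and 1% DMSO final. Unlabeled plus [³H]-E2 (500 nM final) was added, and the reaction was stopped with HgCl₂ after 20 min. After ether extraction, radio-flow detection gave % conversion = E1/(E1+E2). At least three independent experiments were run.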

[4] = biological target: T3, 17-beta-hydroxysteroid dehydrogenase type 1 (Homo sapiens) (UniProt P14061); experiment: Inhibition of human placenta 17beta-HSD1 cytosolic fraction using unlabeled, [2,4,6,7-3H]-estrone as substrate at 1 uM after 10 mins by HPLC analysis in presence of NADH relative to control
T3 sequence (whole entry): T1 sequence (P14061 whole entry)

[5] = biological target: T4, 17-beta-hydroxysteroid dehydrogenase type 2 (Homo sapiens) (UniProt P37059); experiment: Inhibition of human placenta 17beta-HSD2 microsomal fraction using unlabeled, [2,4,6,7-3H]-estradiol as substrate at 1 uM after 20 mins by HPLC analysis in presence of NAD+ relative to control
T4 sequence (whole entry): T2 sequence (P37059 whole entry)
How it was run: as §1

[6] = biological target: T2, 17-beta-hydroxysteroid dehydrogenase type 2; experiment: Inhibition of 17beta-HSD2 (unknown origin)

SMILES | IC50 [1] | Ratio IC50 (Homo sapiens) | logP [2] | IC50 [3] | inhibition [4] | inhibition [5] | IC50 [6]
CN1C(=O)C[C@@H](c2ccccc2F)[C@@H]1[C@@H](O)c1ccc(-c2ccccc2)cc1 |  |  |  |  |  |  | 1020 nM
CN1C(=O)C[C@@H](c2ccccc2F)[C@@H]1[C@@H](O)c1cccc(-c2ccccc2)c1 |  |  |  |  |  |  | 420 nM
CN(c1cccc(O)c1)S(=O)(=O)c1cccc(-c2cccc(O)c2)c1 | 1310 nM | 2 | 4.34 | 540 nM | 42% | 68% | 
CN(c1cccc(-c2cccc(O)c2)c1)S(=O)(=O)c1cccc(O)c1 | 427 nM | 3 | 4.08 | 159 nM | 68% | 88% | 

Next, values leading:

IC50 [1] | Ratio IC50 (Homo sapiens) | logP [2] | IC50 [3] | inhibition [4] | inhibition [5] | IC50 [6] | SMILES
> 60000 nM | > 115 |  |  |  |  |  | COc1cccc(-c2cccc(C(=O)N(C)c3cccc(OC)c3)c2)c1
3280 nM | 6 | 3.72 | 511 nM | 22% | 66% |  | CN(c1ccc(-c2cccc(O)c2)cc1)S(=O)(=O)c1cccc(O)c1
 |  |  |  | 3% |  |  | COc1ccc(-c2cccc(C(=O)N(C)Cc3cccc(OC)c3)c2)cc1
